Values joined by “and” are separate entries in the source; they are usually repeats but may differ in a detail not shown here. Equal entries are not always repeated. Values belong to the molecule of their own block, whether it stands above or below them.
What was measured:
LM [1] = test: Effect on DNA synthesis in mouse LM(TK-) cells blocked in DNA synthesis with Aminopterin at 10e-4 M; assay type: functional
Method in brief: (§1)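 LM(TK-) mouse fibroblasts, 5×10^5 or 1×10^6 per 6-cm dish, grown overnight in DMEM/10% FBS at 37 °C, 5% CO2. Blocked 3 h in medium with heat-inactivated serum, aminopterin 1 μg/mL, glycine and hypoxanthine 15 μg/mL each, no 5'-NH2-dT. Compounds diluted from 10 mM stocks in 50% ethanol-water; controls got vehicle. Recovery 2 h, then [3H]-dC 1 μCi/mL for 1–3 h. Cold 5% TCA-insoluble counts in duplicate; enhancement = rate with compound / rate in parallel controls.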

L929 [2] = test: Stimulation of DNA synthesis in L929 cells in the presence of 5'-NH2-dT; assay type: functional, Mus musculus
L929 [3] = test: Rate of incorporation of [3H]-dC into DNA in mouse L929 cells at 10e-4 concentration; units=cpm/hx 5*10e5 cells; assay type: functional
L929 [4] = test: Stimulation of DNA synthesis in L929 cells in the absence of 5'-NH2-dT; assay type: functional, Mus musculus
Method in brief: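 L929 cells blocked 3 h with aminopterin medium. 5'-NH2-dT (1.0 mM) was left out of the 2 h recovery medium that held the compound. Labelled with [3H]-dC 1 μCi/mL; TCA-insoluble incorporation (cpm/h per 5×10^5 cells) compared with parallel control cultures.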

LM [5] = test: Effect (10e-3 M) on DNA synthesis in mouse LM(TK-) cells blocked in DNA synthesis with Aminopterin; assay type: functional; method in brief: as §1
LM [6] = test: Effect (10e-4 M) on DNA synthesis in mouse LM(TK-) cells blocked in DNA synthesis with Aminopterin; assay type: functional; method in brief: as §1
LM [7] = test: Effect (10e-5 M) on DNA synthesis in mouse LM(TK-) cells blocked in DNA synthesis with Aminopterin; assay type: functional; method in brief: as §1
LM [8] = test: Effect (10e-6 M) on DNA synthesis in mouse LM(TK-) cells blocked in DNA synthesis with Aminopterin; assay type: functional
Method in brief: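 LM(TK-) fibroblasts seeded and cultured overnight. Blocked 3 h in heat-inactivated-serum medium with aminopterin 1 μg/mL, glycine and hypoxanthine 15 μg/mL, no 5'-NH2-dT. Compound diluted from 10 mM stock in 50% ethanol-water and applied 2 h. Then [3H]dC 1 μCi/mL; acid-insoluble radioactivity measured in duplicate. Effect expressed as incorporation rate relative to parallel vehicle controls.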

L929 [9] = test: Rate of incorporation of [3H]dC into DNA in mouse L929 cells at 10e-5 concentration; units=cpm/hx 5*10e5 cells; assay type: functional
Method in brief: (§2)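 L929 cells seeded at 5×10^5 or 1×10^6 per dish in DMEM/10% FBS, overnight at 37 °C, 5% CO2. Blocked 3 h in medium with heat-inactivated serum, aminopterin 1 μg/mL, glycine and hypoxanthine 15 μg/mL each, and 1.0 mM 5'-NH2-dT. Test agent in the same medium for 2 h, then 1 μCi/mL [3H]dC for 1–3 h. Cold 5% TCA-insoluble counts in duplicate, scaled to cell counts.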

L929 [10] = test: Rate of incorporation of [3H]dC into DNA in mouse L929 cells at 10e-6 concentration; units=cpm/hx 5*10e5 cells; assay type: functional; method in brief: as §2
[11] = Compound was evaluated for the Hydrolysis rate in aqueous 50 mM Potassium Phosphate; assay type: ADME; conditions: aqueous potassium phosphate buffer
Method in brief: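 5 mM ester in aqueous 50 mM potassium phosphate, pH 7.6, held at 37 °C. Release of free nucleotide followed by paper electrophoresis at pH 3.6 (thymidine release by silica TLC, UV inspection). log(residual ester) plotted against time; t1/2 read graphically from the linear pseudo-first-order plot.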

L929 [12] = test: Rate of incorporation of [3H]dC into DNA in mouse L929 cells at 10e-4 concentration; units=cpm/hx 5*10e5 cells; assay type: functional

Structure (SMILES): CC[N+](CC)(CC)CC[N+](CC)(CC)CCCCC(=O)O[C@H]1C[C@H](n2cc(C)c(=O)[nH]c2=O)O[C@@H]1COP(=O)([O-])[O-]
Incorporation rate (LM [1]): 171 c.p.m. hr-1
Incorporation rate (L929 [2]): 808 c.p.m. hr-1
Incorporation rate (L929 [3]): 673 c.p.m. hr-1 and 1103 c.p.m. hr-1
Incorporation rate (L929 [4]): 5462 c.p.m. hr-1

Structure (SMILES): Cc1cn([C@H]2C[C@H](O)[C@@H](CO)O2)c(=O)[nH]c1=O [DOXRIBTIMINE]
Incorporation rate (LM [5]): 213 c.p.m. hr-1
Incorporation rate (LM [6]): 228 c.p.m. hr-1 and 251 c.p.m. hr-1
Incorporation rate (LM [7]): 204 c.p.m. hr-1
Incorporation rate (LM [8]): 185 c.p.m. hr-1
Incorporation rate (L929 [3]): 28200 c.p.m. hr-1
Incorporation rate (L929 [9]): 2937 c.p.m. hr-1
Incorporation rate (L929 [10]): 465 c.p.m. hr-1

Structure (SMILES): CC(=O)O[C@H]1C[C@H](n2cc(C)c(=O)[nH]c2=O)O[C@@H]1CO
half-life [11]: 135 h

Structure (SMILES): CCN(CC)CC[N+](CC)(CC)CCCC(=O)O[C@H]1C[C@H](n2cc(C)c(=O)[nH]c2=O)O[C@@H]1CO.Cl.[Cl-]
half-life [11]: 28 h

Structure (SMILES): CCN(CC)CCCC[N+](CC)(CC)CCCCC(=O)O[C@H]1C[C@H](n2cc(C)c(=O)[nH]c2=O)O[C@@H]1COP(=O)([O-])O
Incorporation rate (L929 [12]): 782 c.p.m. hr-1 and 821 c.p.m. hr-1

Structure (SMILES): Cc1cn([C@H]2C[C@H](O)[C@@H](COP(=O)(O)O)O2)c(=O)[nH]c1=O [THYMIDINE MONOPHOSPHATE]
Incorporation rate (LM [5]): 596 c.p.m. hr-1 and 668 c.p.m. hr-1 and 837 c.p.m. hr-1
Incorporation rate (LM [6]): 381 c.p.m. hr-1 and 295 c.p.m. hr-1
Incorporation rate (LM [7]): 323 c.p.m. hr-1 and 256 c.p.m. hr-1

Now from value to molecule, other results behind:

half-life [11]: 85 h
Structure (SMILES): CC[N+](CC)(CC)CCCC[N+](CC)(CC)CCCCC(=O)O[C@H]1C[C@H](n2cc(C)c(=O)[nH]c2=O)O[C@@H]1COP(=O)([O-])[O-]
Incorporation rate (LM [6]): 204 c.p.m. hr-1 and 147 c.p.m. hr-1
Incorporation rate (L929 [2]): 1135 c.p.m. hr-1
Incorporation rate (L929 [3]): 1356 c.p.m. hr-1 and 1299 c.p.m. hr-1
Incorporation rate (L929 [4]): 7462 c.p.m. hr-1

half-life [11]: 28 h
Structure (SMILES): CCN(CC)CC[N+](CC)(CC)CCCC(=O)O[C@H]1C[C@H](n2cc(C)c(=O)[nH]c2=O)O[C@@H]1COP(=O)([O-])O

half-life [11]: 72 h
Structure (SMILES): CC[N+](CC)(CC)CCC[N+](CC)(CC)CCCCC(=O)O[C@H]1C[C@H](n2cc(C)c(=O)[nH]c2=O)O[C@@H]1COP(=O)([O-])[O-]

half-life [11]: 87 h
Structure (SMILES): CC[N+](CC)(CC)CCCC[N+](CC)(CC)CCCCC(=O)O[C@H]1C[C@H](n2cc(C)c(=O)[nH]c2=O)O[C@@H]1CO.[Cl-].[Cl-]

half-life [11]: 74 h
Structure (SMILES): CCN(CC)CCC[N+](CC)(CC)CCCCC(=O)O[C@H]1C[C@H](n2cc(C)c(=O)[nH]c2=O)O[C@@H]1COP(=O)([O-])O
Incorporation rate (L929 [3]): 605 c.p.m. hr-1 and 504 c.p.m. hr-1
